“And” between values parts separate entries of the source, which are not always exact repeats. Equal values may be shown once. One block for each compound: values may come before it.
Key:
R/R CLL/SLL = test: Exposure-efficacy; assay type: in vivo, human; conditions: for relationship between exposures and efficacy endpoints (BOR and SPD): Chinese patients with R/R CLL/SLL (n = 60), 100 mg BID
How it was run: (§1)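 Chinese pivotal phase 1/2 study (MCL n = 34; CLL n = 60). Per-patient acalabrutinib, ACP-5862 and total active moiety AUC_24h,ss and C_max,ss were taken from pop-PK post hoc estimates. Total active moiety was adjusted for BTK potency and protein binding. Best overall response was assessed by an independent review committee: CR/PR/SD/PD for MCL, PR/PRL/SD for CLL/SLL. SPD change from baseline was also scored. Analysis was graphical plus logistic regression.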

R/R MCL = test: Exposure-efficacy; assay type: in vivo, human; conditions: for relationship between exposures and efficacy endpoints (BOR and SPD): Chinese patients with R/R MCL (n = 34), 100 mg BID
How it was run: as §1

[1] = Population pharmacokinetic; assay type: in vivo, human; conditions: for geometric mean AUC24h,ss higher in Chinese patients than in White patients / geometric mean C max,ss higher in Chinese patients than in White patients: 100 mg BID, empirical Bayes estimates, Chinese n = 105, White n = 512
How it was run: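 Pooled plasma acalabrutinib/ACP-5862 data from 14 trials, with China study intensive and sparse schedules, were fitted to the existing model. Parent: two-compartment, five transit compartments. Metabolite: two-compartment, formation fixed at 0.4 CL/F. BOV was on MTT and F1; BSV on clearances and volumes. Race (East Asian vs non-East Asian), PPI, ECOG and health status were tested as proportional shifts. Estimation used NONMEM SAEM/IMP, with BLQ handled by M3.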

[2] = humans, cited from earlier work
[3] = used for total active concentration; cited from earlier work
BTK [4] = conditions: cited from earlier work
[5] = radio-labelled dose, humans; cited from earlier work
[6] = cited from earlier work
Exposure-safety = assay type: in vivo, human
How it was run: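 Pooled seven studies (six global plus China; n = 476). Endpoints were incidence of grade ≥2 AEs, grade ≥3 AEs, and grade ≥2 AEs of clinical interest occurring in ≥5% of patients (MedDRA v21.1). Post hoc pop-PK steady-state exposures (acalabrutinib AUC_24h,ss primary) were related to AE incidence by graphical plots and logistic regression with 95% CI. Analysis was run for the global and Chinese populations.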

[7] = test system: breast cancer‐resistance protein (BCRP); conditions: cited from earlier work
[8] = assay type: in vivo, human; conditions: noncompartmental analysis, patients with intensive PK sampling
[9] = cited from earlier work; remark: listed apart in the source
BTK [10] = conditions: 100 mg BID, clinical pharmacodynamic data; cited from earlier work
CYP3A enzymes = conditions: cited from earlier work
[11] = at a 400 mg daily dose; cited from earlier work
[12] = Chinese R/R CLL/SLL, n = 60, 100 mg BID
[13] = Chinese R/R MCL, n = 34, 100 mg BID

geometric mean AUC24h,ss higher in Chinese patients than in White patients [1]: 28% | geometric mean C max,ss higher in Chinese patients than in White patients [1]: 28% | CLM/F, apparent clearance of metabolite, estimate (RSE %) ([1]; final model fixed effect): 21.5 (0.6) L/h | QM/F, apparent intercompartmental clearance for metabolite, estimate (RSE %) ([1]; final model fixed effect): 21.1 (2.9) L/h | VcM/F, apparent volume of the central compartment for metabolite, estimate (RSE %) ([1]; final model fixed effect): 24.3 (1.7) L | VpM/F, apparent volume of the peripheral compartment for metabolite, estimate (RSE %) ([1]; final model fixed effect): 90.9 (1.3) L | BSV CLM/F, estimate (RSE %) ([1]; random effect): 13.2 (18.7) L/h | BSV QM/F, estimate (RSE %) ([1]; random effect): 62.4 (13.8) L/h | BSV VcM/F, estimate (RSE %) ([1]; random effect): 37.4 (13.7) L | BSV VpM/F, estimate (RSE %) ([1]; random effect): 29.3 (18.8) L
SMILES: CC#CC(=O)NCCCC(=O)c1nc(-c2ccc(C(=O)Nc3ccccn3)cc2)c2c(N)nccn12 [ACP‐5862]
relationship between exposures and efficacy endpoints (BOR and SPD) (R/R CLL/SLL): flat relationships | relationship between exposures and efficacy endpoints (BOR and SPD) (R/R MCL): flat relationships | mean terminal half‐life [2]: 6.6 h | free fraction (fu) [3]: 0.013 | potency for BTK inhibition compared with acalabrutinib (BTK [4]): approximately 0.5 fold

SMILES: CC#CC(=O)N1CCC[C@H]1c1nc(-c2ccc(C(=O)Nc3ccccn3)cc2)c2c(N)nccn12 [acalabrutinib]
best overall response PR, number of patients (R/R CLL/SLL; [12]): 50 | best overall response PRL, number of patients (R/R CLL/SLL; [12]): 2 | best overall response SD, number of patients (R/R CLL/SLL; [12]): 6 | relationship between exposures and efficacy endpoints (BOR and SPD) (R/R CLL/SLL): flat relationships | best overall response CR, number of patients (R/R MCL; [13]): 12 | best overall response PD, number of patients (R/R MCL; [13]): 4 | best overall response PR, number of patients (R/R MCL; [13]): 16 | best overall response SD, number of patients (R/R MCL; [13]): 1 | relationship between exposures and efficacy endpoints (BOR and SPD) (R/R MCL): flat relationships | dose excreted as unchanged acalabrutinib in urine and faeces [5]: less than 2% | dose recovered in the faeces [5]: 84% | dose recovered in the urine [5]: 12% | incidence of atrial fibrillation and haemorrhage compared with ibrutinib [6]: lower incidence | relationship of acalabrutinib AUC24h,ss with grade ≥2 or ≥3 adverse events (Exposure-safety; both Chinese patients and the overall population, 100–400 mg daily doses): flat relationship | relationship between acalabrutinib AUC24h,ss and grade ≥3 AEs (Exposure-safety; overall population, 100 mg BID): flat relationship | relationship between acalabrutinib AUC24h,ss and grade ≥2 and grade ≥3 AEs (Exposure-safety; overall population, logistic regression, daily doses 100 to 400 mg): no statistically significant relationship | geometric mean AUC24h,ss higher in Chinese patients than in White patients [1]: 28% | geometric mean C max,ss higher in Chinese patients than in White patients [1]: 28% | CL/F higher in healthy participants than in patients with B‐cell malignancies ([1]; covariate analysis): 64.5% | Vp/F lower in healthy participants than in patients with B‐cell malignancies ([1]; covariate analysis): 42.4% | decrease in CL/F, ECOG performance status ≥2 compared with ECOG ≤1 ([1]; covariate analysis): 12.8% | reduction of F1 by PPIs ([1]; covariate analysis): 30.7% | CL/F, apparent clearance of parent drug, estimate (RSE %) ([1]; final model fixed effect): 130.3 (0.4) L/h | Ka, first‐order absorption rate constant, estimate (RSE %) ([1]; final model fixed effect): 1.4 (6.6) h^−1 | MTT, mean transit time, estimate (RSE %) ([1]; final model fixed effect): 0.4 (5) h | Q/F, apparent intercompartmental clearance for parent drug, estimate (RSE %) ([1]; final model fixed effect): 19.5 (1.3) L/h | Vc/F, apparent volume of the central compartment for parent drug, estimate (RSE %) ([1]; final model fixed effect): 28.8 (4.5) L | Vp/F, apparent volume of the peripheral compartment for parent drug, estimate (RSE %) ([1]; final model fixed effect): 105.6 (0.7) L | F higher in East Asian compared with non‐East Asian individuals ([1]; race covariate): 23% and ~ 23% | Vp/F lower in East Asian compared with non‐East Asian individuals ([1]; race covariate): 38% | BOV F1, between‐occasion variability, estimate (RSE %) ([1]; random effect): 52.9 (1.7) | BOV MTT, between‐occasion variability, estimate (RSE %) ([1]; random effect): 125 (2.2) h | BSV CL/F, between‐subject variability, estimate (RSE %) ([1]; random effect): 23.2 (5.6) L/h | BSV Vc/F, estimate (RSE %) ([1]; random effect): 306 (6.3) L | BSV Vp/F, estimate (RSE %) ([1]; random effect): 35.9 (6.9) L | CL/F_ECOG2+, covariate effect of ECOG on CL/F, estimate (RSE %) ([1]; relative change (1 + estimate)): −0.128 (43.9) | CL/F_HEALTHGP, covariate effect of healthy individuals on CL/F, estimate (RSE %) ([1]; relative change (1 + estimate)): 0.645 (17.1) | Vp/F_HEALTHGP, covariate effect of healthy individuals on Vp/F, estimate (RSE %) ([1]; relative change (1 + estimate)): −0.424 (5.9) | median time to peak plasma concentration (T max) ([2]; after oral administration): 0.75 h | absolute bioavailability [2]: 25% | mean steady‐state volume of distribution (Vss) [2]: approximately 34 L | mean terminal half‐life [2]: 1.4 h | BCRP substrate status [7]: substrate | AUC higher in Chinese participants than in White patients [8]: 48% | solubility, pH dependence [9]: solubility decreasing with increasing pH | BTK occupancy over 24 h (BTK [10]): maximal | metabolism by CYP3A enzymes into ACP‐5862 (CYP3A enzymes): predominantly metabolized | maximum tolerated dose [11]: not observed

From publication PMC12199099 (British Journal of Clinical Pharmacology, 2025)
